What is called MIC is the smallest concentration in the dilution series that meets the test's criterion for growth inhibition. A word on the MIC50: it is an inhibitory concentration at the 50% level, which refers to growth in some studies and to a panel of isolates in others. A lower MIC50 goes with greater potency. For orientation: MIC90 means the lowest concentration that inhibits either 90% of growth or 90% of the strains tested, depending on the study. A high value points to lower susceptibility.

Values after ≈ are worked out from the molar mass of the structure shown.

What all share (type): functional
For assay [1], the system named is Helicobacter pylori. In words: Anti-bacterial activity against Helicobacter pylori Clinical isolate F1 measured after 72 hrs incubation by modified broth dilution method. In general terms: In broth dilution the organism is exposed to a series of concentrations in liquid medium.
Assay [2] concerns Helicobacter pylori. As to the kind of experiment: Bactericidal activity against Helicobacter pylori Clinical isolate F1 measured after 72 hrs of incubation under microaerophilic conditions by modified broth dilution method. Conditions: read-out: MBC99.9. An outline of the steps: (§1)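 H. pylori (NCTC 11637, F1, 23, F4). Wells with no visible growth in the MIC assay spotted (10 μL) onto Skirrow agar. Plates incubated 72 h at 37 °C, microaerophilic, 100% humidity. MBC = concentration killing 99.9% of the initial inoculum. Triplicate, on at least three different days.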

Assay [3] concerns Helicobacter pylori. As to the kind of experiment: Anti-bacterial activity against Helicobacter pylori Clinical isolate 23 measured after 72 hrs incubation by modified broth dilution method.
In assay [4] the test system is Helicobacter pylori. As to the kind of experiment: Bactericidal activity against Helicobacter pylori Clinical isolate 23 measured after 72 hrs of incubation under microaerophilic conditions by modified broth dilution method. The note with it: read-out: MBC99.9. An outline of the steps: as §1
In assay [5] the test system is Helicobacter pylori. As to the kind of experiment: Anti-bacterial activity against Helicobacter pylori NCTC 11637 measured after 72 hrs incubation by modified broth dilution method.
The test system of assay [6] is Helicobacter pylori. In words: Bactericidal activity against Helicobacter pylori NCTC 11637 measured after 72 hrs of incubation under microaerophilic conditions by modified broth dilution method. The note with it: read-out: MBC99.9. An outline of the steps: as §1
The test system of assay [7] is Helicobacter pylori. In words: Anti-bacterial activity against Helicobacter pylori Clinical isolate F4 measured after 72 hrs incubation by modified broth dilution method.
Assay [8] has as its system Helicobacter pylori. In words: Bactericidal against Helicobacter pylori Clinical isolate F4 measured after 72 hrs of incubation under microaerophilic conditions by modified broth dilution method. Conditions: read-out: MBC99.9. An outline of the steps: as §1
For assay [9], the system named is Helicobacter pylori. In words: Anti-bacterial activity against Helicobacter pylori measured after 72 hrs incubation by modified broth dilution method.
Assay [10] has as its system Helicobacter pylori. As to the kind of experiment: Bactericidal against Helicobacter pylori measured after 72 hrs of incubation under microaerophilic conditions by modified broth dilution method. The note with it: for MBC: Helicobacter pylori, read-out: MBC99.9. An outline of the steps:
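Wells with no visible growth in the MIC assay spotted (10 μL) onto Skirrow agar. Plates incubated 72 h at 37 °C, microaerophilic, 100% humidity. Triplicate, on at least three different days.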

For the molecule `Cc1cc(/N=N/c2ccccc2Cl)c(C(C)C)c(/N=N/c2ccccc2Cl)c1O`, the MIC in the assay on Helicobacter pylori [1] worked out at 64 µg/mL (≈ 150 µM); in the assay with Helicobacter pylori [3], 128 µg/mL (≈ 300 µM); in the assay on Helicobacter pylori [5] it was 128 µg/mL (≈ 300 µM); with Helicobacter pylori [7] it was 128 µg/mL (≈ 300 µM). In addition, the MBC was over 128 µg/mL in the assay with Helicobacter pylori [2], over 128 µg/mL in the assay on Helicobacter pylori [4], 128 µg/mL (≈ 300 µM) in the assay with Helicobacter pylori [6] and over 128 µg/mL with Helicobacter pylori [8]. The molecule further had an MIC50 in the assay on Helicobacter pylori [9] of 128 µg/mL (≈ 300 µM). The MIC90 in the assay on Helicobacter pylori [9] amounted to 128 µg/mL (≈ 300 µM). In addition, in the assay with Helicobacter pylori [10], the MBC90 was over 128 µg/mL.

Take `Cc1c(/N=N/c2ccccc2Cl)cc(C(C)C)c(O)c1/N=N/c1ccccc1Cl`: the MIC with Helicobacter pylori [1] was 128 µg/mL (≈ 300 µM); with Helicobacter pylori [3], 128 µg/mL (≈ 300 µM); in the assay with Helicobacter pylori [5] it was over 128 µg/mL; in the assay on Helicobacter pylori [7] it was 128 µg/mL (≈ 300 µM). The MBC in the assay with Helicobacter pylori [2], in the assay on Helicobacter pylori [4], in the assay with Helicobacter pylori [6] and with Helicobacter pylori [8] was over 128 µg/mL each time. Further, the MIC50 in the assay with Helicobacter pylori [9] was found to be 128 µg/mL (≈ 300 µM). Moreover, the MIC90 in the assay on Helicobacter pylori [9] is over 128 µg/mL. For the same molecule, the MBC90 against Helicobacter pylori [10] was over 128 µg/mL.

As to `C=CCc1cc(/N=N/c2ccccc2C)c(O)c(OC)c1`, the minimal inhibitory concentration (MIC) against Helicobacter pylori [1] is 128 µg/mL (≈ 453 µM); in the assay on Helicobacter pylori [3] it was 64 µg/mL (≈ 227 µM); in the assay on Helicobacter pylori [5], 128 µg/mL (≈ 453 µM); with Helicobacter pylori [7] it was 64 µg/mL (≈ 227 µM). Further, the MBC in the assay on Helicobacter pylori [2] turned out to be 128 µg/mL (≈ 453 µM); in the assay on Helicobacter pylori [4], 64 µg/mL (≈ 227 µM); in the assay with Helicobacter pylori [6] it was 128 µg/mL (≈ 453 µM); in the assay on Helicobacter pylori [8] it was 64 µg/mL (≈ 227 µM). This molecule showed an MIC50 with Helicobacter pylori [9] of 64 µg/mL (≈ 227 µM). Besides, in the assay on Helicobacter pylori [9], the MIC90 stood at 128 µg/mL (≈ 453 µM). Further, the MBC90 with Helicobacter pylori [10] was found to be 128 µg/mL (≈ 453 µM).

As for `C=CCc1cc(/N=N/c2cccc([N+](=O)[O-])c2)c(O)c(OC)c1`, the MIC in the assay with Helicobacter pylori [1], in the assay with Helicobacter pylori [3], against Helicobacter pylori [5] and against Helicobacter pylori [7] was 128 µg/mL (≈ 409 µM) in each case. The MBC was over 128 µg/mL in the assay on Helicobacter pylori [2], 128 µg/mL (≈ 409 µM) in the assay on Helicobacter pylori [4], 128 µg/mL (≈ 409 µM) with Helicobacter pylori [6] and 128 µg/mL (≈ 409 µM) in the assay on Helicobacter pylori [8]. The molecule further returned an MIC50 in the assay on Helicobacter pylori [9] of 128 µg/mL (≈ 409 µM). Also, the MIC90 against Helicobacter pylori [9] was over 128 µg/mL. Besides, the MBC90 against Helicobacter pylori [10] was over 128 µg/mL.

As for `COc1cc(C=O)cc(/N=N/c2ccccc2Cl)c1O`, the MIC came out at 16 µg/mL (≈ 55 µM) in the assay on Helicobacter pylori [1], 64 µg/mL (≈ 220 µM) with Helicobacter pylori [3], 64 µg/mL (≈ 220 µM) against Helicobacter pylori [5] and 64 µg/mL (≈ 220 µM) against Helicobacter pylori [7]. Besides, the MBC amounted to 16 µg/mL (≈ 55 µM) in the assay with Helicobacter pylori [2], 64 µg/mL (≈ 220 µM) in the assay on Helicobacter pylori [4], 64 µg/mL (≈ 220 µM) with Helicobacter pylori [6] and 64 µg/mL (≈ 220 µM) in the assay with Helicobacter pylori [8]. Also, the MIC50 against Helicobacter pylori [9] came to 64 µg/mL (≈ 220 µM). In the assay with Helicobacter pylori [9], this molecule registered an MIC90 of 64 µg/mL (≈ 220 µM). In the assay with Helicobacter pylori [10], this molecule returned an MBC90 of 64 µg/mL (≈ 220 µM).

On to `COc1cc(C=O)cc(/N=N/c2ccc(C)cc2)c1O`, for which the MIC with Helicobacter pylori [1] came out at 2 µg/mL (≈ 7.4 µM); in the assay on Helicobacter pylori [3], 8 µg/mL (≈ 29.6 µM); in the assay on Helicobacter pylori [5] it was 4 µg/mL (≈ 14.8 µM); against Helicobacter pylori [7], 8 µg/mL (≈ 29.6 µM). The MBC turned out to be 2 µg/mL (≈ 7.4 µM) in the assay on Helicobacter pylori [2], 8 µg/mL (≈ 29.6 µM) in the assay with Helicobacter pylori [4], 4 µg/mL (≈ 14.8 µM) in the assay on Helicobacter pylori [6] and 8 µg/mL (≈ 29.6 µM) in the assay on Helicobacter pylori [8]. The MIC50 in the assay with Helicobacter pylori [9] is 4 µg/mL (≈ 14.8 µM). In the assay with Helicobacter pylori [9], this molecule had an MIC90 of 8 µg/mL (≈ 29.6 µM). Moreover, the MBC90 with Helicobacter pylori [10] was 8 µg/mL (≈ 29.6 µM).

For the molecule `COc1ccc(/N=N/c2cc(C(C)C)c(OC)cc2C)cc1`, the MIC in the assay with Helicobacter pylori [1] was 128 µg/mL (≈ 429 µM); in the assay on Helicobacter pylori [3], over 128 µg/mL; in the assay with Helicobacter pylori [5], over 128 µg/mL; against Helicobacter pylori [7], 128 µg/mL (≈ 429 µM). For the same molecule, the MBC in the assay with Helicobacter pylori [2] is over 128 µg/mL; in the assay on Helicobacter pylori [4], over 128 µg/mL; in the assay with Helicobacter pylori [6], over 128 µg/mL; in the assay on Helicobacter pylori [8], 128 µg/mL (≈ 429 µM). The molecule also returned an MIC50 against Helicobacter pylori [9] of 128 µg/mL (≈ 429 µM). The molecule also came in with an MIC90 in the assay on Helicobacter pylori [9] of over 128 µg/mL. Moreover, in the assay on Helicobacter pylori [10], the MBC90 is over 128 µg/mL.

On to `C=CCc1ccc(O)c(OC)c1` [EUGENOL], for which the MIC against Helicobacter pylori [1] worked out at 64 µg/mL (≈ 390 µM); against Helicobacter pylori [3], 64 µg/mL (≈ 390 µM); against Helicobacter pylori [5] it was 32 µg/mL (≈ 195 µM); against Helicobacter pylori [7], 64 µg/mL (≈ 390 µM). The MBC is 128 µg/mL (≈ 780 µM) in the assay on Helicobacter pylori [2], 64 µg/mL (≈ 390 µM) in the assay with Helicobacter pylori [4], 64 µg/mL (≈ 390 µM) with Helicobacter pylori [6] and 64 µg/mL (≈ 390 µM) in the assay with Helicobacter pylori [8]. This molecule also returned an MIC50 with Helicobacter pylori [9] of 64 µg/mL (≈ 390 µM). Further, in the assay with Helicobacter pylori [9], the MIC90 amounted to 64 µg/mL (≈ 390 µM). Besides, the MBC90 against Helicobacter pylori [10] worked out at 64 µg/mL (≈ 390 µM).

With `CC(=O)Oc1cc(C)c(/N=N/c2ccc([N+](=O)[O-])cc2)cc1C(C)C`, the MIC against Helicobacter pylori [1] was 128 µg/mL (≈ 375 µM); against Helicobacter pylori [3], 128 µg/mL (≈ 375 µM); with Helicobacter pylori [5] it was over 128 µg/mL; in the assay on Helicobacter pylori [7], over 128 µg/mL. The MBC in the assay on Helicobacter pylori [2] is 128 µg/mL (≈ 375 µM); with Helicobacter pylori [4], 128 µg/mL (≈ 375 µM); with Helicobacter pylori [6], over 128 µg/mL; in the assay with Helicobacter pylori [8] it was over 128 µg/mL. Moreover, the MIC50 against Helicobacter pylori [9] came to 128 µg/mL (≈ 375 µM). The molecule further yielded an MIC90 against Helicobacter pylori [9] of over 128 µg/mL. Moreover, in the assay with Helicobacter pylori [10], the MBC90 was over 128 µg/mL.

As to `Cc1ccc(C(C)C)c(O)c1` [THYMOL], the MIC was found to be 64 µg/mL (≈ 426 µM) against Helicobacter pylori [1], 128 µg/mL (≈ 852 µM) against Helicobacter pylori [3], 128 µg/mL (≈ 852 µM) in the assay on Helicobacter pylori [5] and 64 µg/mL (≈ 426 µM) with Helicobacter pylori [7]. The MBC with Helicobacter pylori [2] is 64 µg/mL (≈ 426 µM); with Helicobacter pylori [4], 128 µg/mL (≈ 852 µM); with Helicobacter pylori [6], 128 µg/mL (≈ 852 µM); in the assay on Helicobacter pylori [8], 64 µg/mL (≈ 426 µM); in the assay with Helicobacter pylori [10], 128 µg/mL (≈ 852 µM). Moreover, the MIC50 against Helicobacter pylori [9] came out at 64 µg/mL (≈ 426 µM). Also, the MIC90 against Helicobacter pylori [9] is 128 µg/mL (≈ 852 µM).

Regarding `Cc1ncc([N+](=O)[O-])n1CCO` [METRONIDAZOLE], the MIC turned out to be 2 µg/mL (≈ 11.7 µM) against Helicobacter pylori [1], 1 µg/mL (≈ 5.84 µM) against Helicobacter pylori [3], 256 µg/mL (≈ 1500 µM) against Helicobacter pylori [5] and 32 µg/mL (≈ 187 µM) in the assay with Helicobacter pylori [7]. The MBC amounted to 2 µg/mL (≈ 11.7 µM) in the assay on Helicobacter pylori [2], 1 µg/mL (≈ 5.84 µM) with Helicobacter pylori [4], 256 µg/mL (≈ 1500 µM) in the assay on Helicobacter pylori [6] and 32 µg/mL (≈ 187 µM) in the assay with Helicobacter pylori [8]. For the same molecule, the MIC50 with Helicobacter pylori [9] worked out at 2 µg/mL (≈ 11.7 µM). Moreover, the MIC90 with Helicobacter pylori [9] worked out at 256 µg/mL (≈ 1500 µM). The MBC90 against Helicobacter pylori [10] is 256 µg/mL (≈ 1500 µM).

For the molecule `C/C=C/c1ccc(O)c(OC)c1`, the MIC in the assay with Helicobacter pylori [1], with Helicobacter pylori [3], in the assay with Helicobacter pylori [5] and against Helicobacter pylori [7] was 32 µg/mL (≈ 195 µM) throughout. Also, the MBC in the assay on Helicobacter pylori [2], in the assay on Helicobacter pylori [4], in the assay on Helicobacter pylori [6], with Helicobacter pylori [8] and with Helicobacter pylori [10] was 32 µg/mL (≈ 195 µM) throughout. The MIC50 in the assay on Helicobacter pylori [9] worked out at 32 µg/mL (≈ 195 µM). This molecule also displayed an MIC90 against Helicobacter pylori [9] of 32 µg/mL (≈ 195 µM).
